In ChEMBL document CHEMBL1828575, “Design, synthesis and antiproliferative activities of biarylolefins based on polyhydroxylated and carbohydrate scaffolds” (Eur J Med Chem, 2011):

Legend:
Format in all cases: functional
[1] = system: U-251; experiment: Antitumor activity against human U251 cells after 48 hrs by SRB assay; conditions: U-251, 48 h; for CC50: read-out: LC50 (the source's name)
In short: (§1)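 NCI60 panel cells grown in RPMI 1640 with 5% FBS and 2 mM L-glutamine, plated at 5000–40,000 cells/well and preincubated 24 h at 37 °C, 5% CO₂. Compound was added from DMSO at five concentrations, 10-fold or 1/2 log dilutions, then incubated 48 h.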

[2] = system: OVCAR-8; experiment: Cytotoxicity against human OVCAR8 cells assessed as cellular growth at 10 uM after 48 hrs by SRB assay
In short: (§2)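 NCI-60 panel lines grown in RPMI 1640 with 5% FBS and 2 mM L-glutamine. Plated at 5000–40,000 cells/well and preincubated 24 h at 37 °C, 5% CO₂, with time-zero plates fixed in TCA. Compounds, dissolved in DMSO and diluted in medium, were applied for 48 h. Cells were TCA-fixed (10% final for adherent, 16% for suspension) and stained with 0.4% SRB in 1% acetic acid. Dye was solubilised in 10 mM Tris base and read at 515 nm; growth was expressed as a percentage of untreated control.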

[3] = system: HCC 2998; experiment: Antitumor activity against human HCC2998 cells after 48 hrs by SRB assay; conditions: HCC 2998, 48 h
In short: (§3)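 NCI60 panel in RPMI 1640 with 5% FBS and 2 mM L-glutamine. Cells were plated at 5000–40,000/well by doubling time, held 24 h, then time-zero plates were TCA-fixed. Five concentrations (10-fold or half-log dilutions of DMSO stocks) were applied for 48 h at 37 °C, 5% CO2. Cells were fixed with cold TCA (10% final adherent, 16% suspension) and stained with 0.4% SRB. Bound dye was dissolved in 10 mM Tris and read at 515 nm. GI50, TGI and LC50 were calculated per line.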

[4] = system: UACC-62; experiment: Antitumor activity against human UACC62 cells after 48 hrs by SRB assay; conditions: UACC-62, 48 h; in short: as §1
[5] = system: UACC-62; experiment: Cytotoxicity against human UACC62 cells assessed as cellular growth at 10 uM after 48 hrs by SRB assay; in short: as §2
[6] = system: SNB-75; experiment: Antitumor activity against human SNB75 cells after 48 hrs by SRB assay; conditions: SNB-75, 48 h; for CC50: read-out: LC50 (the source's name); in short: as §1
[7] = system: EKVX; experiment: Antitumor activity against human EKVX cells after 48 hrs by SRB assay; in short: as §3
[8] = system: SW-620; experiment: Antitumor activity against human SW620 cells after 48 hrs by SRB assay; conditions: SW-620, 48 h; in short: as §1
[9] = system: NCI-H23; experiment: Antitumor activity against human NCI-H23 cells after 48 hrs by SRB assay; conditions: NCI-H23, 48 h; in short: as §3
[10] = system: BT-549; experiment: Antitumor activity against human BT549 cells after 48 hrs by SRB assay; conditions: BT-549, 48 h
In short: (§4)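 NCI60 screen: cells grown in RPMI 1640 with 5% FBS and 2 mM L-glutamine, plated at 5000–40,000 cells/well by doubling time, preincubated 24 h at 37 °C with 5% CO2. Compounds were diluted from DMSO stocks and given for 48 h, at five concentrations for dose response. A time-zero plate was TCA-fixed. Cells were TCA-fixed, stained with 0.4% SRB and read at 515 nm, with growth expressed relative to untreated controls.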

[11] = system: UO-31; experiment: Cytotoxicity against human UO31 cells assessed as cellular growth at 10 uM after 48 hrs by SRB assay; in short: as §2
[12] = system: HL-60(TB); experiment: Antitumor activity against human HL-60(TB) cells after 48 hrs by SRB assay; conditions: HL-60, 48 h; in short: as §4
[13] = system: HOP-62; experiment: Antitumor activity against human HOP62 cells after 48 hrs by SRB assay; conditions: HOP-62, 48 h; for CC50: read-out: LC50 (the source's name); in short: as §3
[14] = system: ACHN; experiment: Cytotoxicity against human ACHN cells assessed as cellular growth at 10 uM after 48 hrs by SRB assay
In short: (§5)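 NCI60 single-dose screen of cells in RPMI 1640 with 5% FBS and 2 mM L-glutamine, preincubated 24 h at 37 °C, 5% CO₂. Cells were then exposed 48 h to compound added from DMSO stock. TCA-fixed, stained with 0.4% SRB in 1% acetic acid, dye solubilised in 10 mM Tris base and read at 515 nm. Growth is given as percent of untreated control.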

[15] = system: CAKI-1; experiment: Antitumor activity against human Caki1 cells after 48 hrs by SRB assay; conditions: CAKI-1, 48 h; in short: as §3
[16] = system: OVCAR-5; experiment: Antitumor activity against human OVCAR5 cells after 48 hrs by SRB assay; conditions: OVCAR-5, 48 h; in short: as §3
[17] = system: UO-31; experiment: Antitumor activity against human UO31 cells after 48 hrs by SRB assay; conditions: UO-31, 48 h; in short: as §1
[18] = Cytotoxicity against human NCI60 cells assessed as cellular growth at 10 uM after 48 hrs by SRB assay relative to untreated control; in short: as §2
[19] = system: LOX IMVI; experiment: Cytotoxicity against human LOXIMVI cells assessed as cellular growth at 10 uM after 48 hrs by SRB assay; in short: as §5
[20] = read-out: LC50 (the source's name)
[21] = read-out: pLC50 (the source's name) (converted)

## COc1cc(/C(=C2\O[C@@H]([C@H]3COC(C)(C)O3)[C@H]3OC(C)(C)O[C@@H]23)c2ccc3ccccc3c2)cc(OC)c1OC
[1]
  GI50: 3.12 µM
  TGI: 11.8 µM
  CC50: > 100 µM
[2]
  Activity: 18.91%
[3]; read-out: GI50
  GI50: 6.47 µM
[3]; [20]
  CC50: > 100 µM
[3]; read-out: TGI
  TGI: > 100 µM
[3]; read-out: pGI50 (converted)
  GI50: 6.46 µM
[3]; [21]
  CC50: > 100 µM
[3]; read-out: pTGI (converted)
  TGI: > 100 µM
[4]; read-out: GI50
  GI50: 7.13 µM
[4]; [20]
  CC50: > 100 µM
[4]; read-out: TGI
  TGI: 67.9 µM
[4]; read-out: pGI50 (converted)
  GI50: 3.31 µM
[4]; [21]
  CC50: > 100 µM
[4]; read-out: pTGI (converted)
  TGI: 67.6 µM
[5]
  Activity: 46.5%
[6]
  GI50: 2.89 µM
  TGI: 7.44 µM
  CC50: > 100 µM
[7]; read-out: GI50
  GI50: 5.59 µM
[7]; [20]
  CC50: > 100 µM
[7]; read-out: TGI
  TGI: > 100 µM
[7]; read-out: pGI50 (converted)
  GI50: 5.62 µM
[7]; [21]
  CC50: > 100 µM
[7]; read-out: pTGI
  TGI: > 100 µM
[8]; read-out: GI50
  GI50: 4.31 µM
[8]; [20]
  CC50: > 100 µM
[8]; read-out: TGI
  TGI: > 100 µM
[8]; read-out: pGI50 (converted)
  GI50: 4.27 µM
[8]; [21]
  CC50: > 100 µM
[8]; read-out: pTGI
  TGI: > 100 µM
[9]; read-out: GI50
  GI50: 5.43 µM
[9]; [20]
  CC50: > 100 µM
[9]; read-out: TGI
  TGI: > 100 µM
[9]; read-out: pGI50 (converted)
  GI50: 5.37 µM
[9]; [21]
  CC50: > 100 µM
[9]; read-out: pTGI (converted)
  TGI: > 100 µM
[10]; [20]
  CC50: > 100 µM
[10]; read-out: pGI50 (converted)
  GI50: 3.24 µM
[10]; [21]
  CC50: > 100 µM
[10]; read-out: pTGI (converted)
  TGI: 8.13 µM
[11]
  Activity: 46.81%
[12]; read-out: GI50
  GI50: 74.9 µM
[12]; [20]
  CC50: > 100 µM
[12]; read-out: TGI
  TGI: > 100 µM
[12]; read-out: pGI50 (converted)
  GI50: 74.1 µM
[12]; [21]
  CC50: > 100 µM
[12]; read-out: pTGI (converted)
  TGI: > 100 µM
[13]
  GI50: 9.78 µM
  TGI: 31.4 µM
  CC50: 99.8 µM
[14]
  Activity: 0.86%
[15]; read-out: GI50
  GI50: 4.54 µM
[15]; [20]
  CC50: > 100 µM
[15]; read-out: TGI
  TGI: > 100 µM
[15]; read-out: pGI50 (converted)
  GI50: 3.63 µM
[15]; [21]
  CC50: > 100 µM
[15]; read-out: pTGI (converted)
  TGI: > 100 µM
[16]; read-out: GI50
  GI50: 14 µM
[16]; [20]
  CC50: > 100 µM
[16]; read-out: TGI
  TGI: > 100 µM
[16]; read-out: pGI50 (converted)
  GI50: 3.89 µM
[16]; [21]
  CC50: > 100 µM
[16]; read-out: pTGI (converted)
  TGI: 7.94 µM
[17]; read-out: GI50
  GI50: 3.47 µM
[17]; [20]
  CC50: > 100 µM
[17]; read-out: TGI
  TGI: > 100 µM
[17]; read-out: pGI50 (converted)
  GI50: 3.47 µM
[17]; [21]
  CC50: > 100 µM
[17]; read-out: pTGI (converted)
  TGI: > 100 µM
[18]
  Activity: 30%
[19]
  Activity: 46.36%

## COc1ccc(/C(=C2/O[C@@H]([C@H]3COC(C)(C)O3)[C@H]3OC(C)(C)O[C@@H]23)c2cc(OC)c(OC)c(OC)c2)cc1O
[1]
  GI50: 3.84 µM
  TGI: 48.2 µM
  CC50: > 100 µM
[2]
  Activity: 68.27%
[3]; read-out: GI50
  GI50: 1.32 µM
[3]; [20]
  CC50: > 100 µM
[3]; read-out: TGI
  TGI: > 100 µM
[3]; read-out: pGI50 (converted)
  GI50: 20.9 µM
[3]; [21]
  CC50: > 100 µM
[3]; read-out: pTGI (converted)
  TGI: > 100 µM
[4]; read-out: GI50
  GI50: 5.79 µM
[4]; [20]
  CC50: > 100 µM
[4]; read-out: TGI
  TGI: > 100 µM
[4]; read-out: pGI50 (converted)
  GI50: 57.5 µM
[4]; [21]
  CC50: > 100 µM
[4]; read-out: pTGI (converted)
  TGI: > 100 µM
[5]
  Activity: 93.16%
[6]
  GI50: 1.8 µM
  TGI: 6.31 µM
  CC50: 53.5 µM
[7]; read-out: GI50
  GI50: 5.57 µM
[7]; [20]
  CC50: > 100 µM
[7]; read-out: TGI
  TGI: > 100 µM
[7]; read-out: pGI50 (converted)
  GI50: 56.2 µM
[7]; [21]
  CC50: > 100 µM
[7]; read-out: pTGI
  TGI: > 100 µM
[8]; read-out: GI50
  GI50: 4.05 µM
[8]; [20]
  CC50: > 100 µM
[8]; read-out: TGI
  TGI: > 100 µM
[8]; read-out: pGI50 (converted)
  GI50: 4.07 µM
[8]; [21]
  CC50: > 100 µM
[8]; read-out: pTGI
  TGI: > 100 µM
[9]; read-out: GI50
  GI50: 7.98 µM
[9]; [20]
  CC50: > 100 µM
[9]; read-out: TGI
  TGI: 46 µM
[9]; read-out: pGI50 (converted)
  GI50: 7.94 µM
[9]; [21]
  CC50: > 100 µM
[9]; read-out: pTGI (converted)
  TGI: 45.7 µM
[10]; read-out: GI50
  GI50: 5.39 µM
[10]; [20]
  CC50: > 100 µM
[10]; read-out: TGI
  TGI: > 100 µM
[10]; read-out: pGI50 (converted)
  GI50: 5.37 µM
[10]; [21]
  CC50: > 100 µM
[10]; read-out: pTGI (converted)
  TGI: > 100 µM
[11]
  Activity: 49.1%
[12]; read-out: GI50
  GI50: 3.39 µM
[12]; [20]
  CC50: > 100 µM
[12]; read-out: TGI
  TGI: 23.3 µM
[12]; read-out: pGI50 (converted)
  GI50: 3.39 µM
[12]; [21]
  CC50: > 100 µM
[12]; read-out: pTGI (converted)
  TGI: 23.4 µM
[13]
  GI50: 5.93 µM
  TGI: 25.5 µM
  CC50: 96.8 µM
[14]
  Activity: 44.73%
[15]; read-out: GI50
  GI50: 3.73 µM
[15]; [20]
  CC50: 29.8 µM
[15]; read-out: TGI
  TGI: > 100 µM
[15]; read-out: pGI50 (converted)
  GI50: 37.2 µM
[15]; [21]
  CC50: > 100 µM
[15]; read-out: pTGI (converted)
  TGI: > 100 µM
[16]; read-out: GI50
  GI50: > 1 µM
[16]; [20]
  CC50: > 100 µM
[16]; read-out: TGI
  TGI: > 100 µM
[16]; read-out: pGI50 (converted)
  GI50: 100 µM
[16]; [21]
  CC50: > 100 µM
[16]; read-out: pTGI (converted)
  TGI: > 100 µM
[17]; read-out: GI50
  GI50: 7.53 µM
[17]; [20]
  CC50: > 100 µM
[17]; read-out: TGI
  TGI: 77.8 µM
[17]; read-out: pGI50 (converted)
  GI50: 7.59 µM
[17]; [21]
  CC50: > 100 µM
[17]; read-out: pTGI (converted)
  TGI: 77.6 µM
[18]
  Activity: 57%
[19]
  Activity: 36.94%
